In ChEMBL document CHEMBL4732162, “Design, synthesis and evaluation of novel ErbB/HDAC multitargeted inhibitors with selectivity in EGFR mutant cell lines” (Eur J Med Chem, 2021):
Active and inactive are the calls of the source. The rule behind the calls is not given here.

Legend:
[1] = target: T1, Epidermal growth factor receptor (Homo sapiens, UniProt P00533); experiment: Inhibition of EGFR in human A431 cells assessed as reduction in EGFR phosphorylation at Tyr-1173 residues at 0.5 to 5 uM after 48 hrs by Western blot analysis; format: cell-based; details: A-431, dose 0.5-5 µM
T1 sequence (P00533 whole entry): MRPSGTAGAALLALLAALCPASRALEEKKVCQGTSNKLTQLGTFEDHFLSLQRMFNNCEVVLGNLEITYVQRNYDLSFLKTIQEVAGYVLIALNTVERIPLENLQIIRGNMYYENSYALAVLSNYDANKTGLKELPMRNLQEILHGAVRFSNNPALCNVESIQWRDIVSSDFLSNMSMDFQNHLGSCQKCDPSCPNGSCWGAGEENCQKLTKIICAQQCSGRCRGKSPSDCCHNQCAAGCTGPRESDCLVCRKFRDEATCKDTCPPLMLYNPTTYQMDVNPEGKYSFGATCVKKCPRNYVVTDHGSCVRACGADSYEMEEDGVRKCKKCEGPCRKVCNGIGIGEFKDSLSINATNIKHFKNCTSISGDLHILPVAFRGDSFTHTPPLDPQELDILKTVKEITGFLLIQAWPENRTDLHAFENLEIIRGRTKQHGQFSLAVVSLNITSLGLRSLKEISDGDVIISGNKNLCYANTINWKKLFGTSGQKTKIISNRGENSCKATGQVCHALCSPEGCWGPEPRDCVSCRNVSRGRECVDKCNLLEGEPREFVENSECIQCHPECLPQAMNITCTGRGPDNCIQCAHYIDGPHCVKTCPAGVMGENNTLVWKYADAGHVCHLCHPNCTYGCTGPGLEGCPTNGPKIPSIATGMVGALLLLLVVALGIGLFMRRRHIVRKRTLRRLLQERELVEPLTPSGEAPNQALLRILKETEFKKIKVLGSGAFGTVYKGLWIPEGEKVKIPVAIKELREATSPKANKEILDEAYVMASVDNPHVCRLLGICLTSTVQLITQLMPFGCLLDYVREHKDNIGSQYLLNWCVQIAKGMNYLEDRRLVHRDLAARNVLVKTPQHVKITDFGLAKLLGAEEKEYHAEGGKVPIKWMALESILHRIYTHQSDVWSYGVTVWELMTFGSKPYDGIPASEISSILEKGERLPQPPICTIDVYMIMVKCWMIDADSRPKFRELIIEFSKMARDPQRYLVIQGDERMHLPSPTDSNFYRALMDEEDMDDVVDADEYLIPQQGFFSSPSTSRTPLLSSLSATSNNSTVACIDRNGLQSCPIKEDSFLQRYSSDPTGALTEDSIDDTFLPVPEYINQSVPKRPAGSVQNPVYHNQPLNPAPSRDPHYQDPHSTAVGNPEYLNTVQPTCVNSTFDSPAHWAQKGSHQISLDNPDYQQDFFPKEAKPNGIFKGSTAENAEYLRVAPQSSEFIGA
How it was run: (§1)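 Cells were treated with compound for 48 h and lysed on ice for 30 min in RIPA buffer with protease and phosphatase inhibitors. Lysates were cleared at 14000 g, 4 °C, and protein quantified by BCA. Samples were boiled in loading buffer, run on 10–12% SDS-PAGE and transferred to PVDF. Membranes were blocked 2 h, incubated in primary antibody overnight at 4 °C, then in secondary antibody 2 h at room temperature.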

[2] = tested on: NCI-H1975; experiment: Induction of apoptosis in human NCI-H1975 cells assessed as viable cells at 2.5 uM incubated for 48 hrs by propidium iodide and annexin-V FITC staining based flow cytometry (Rvb =88.95% ); format: functional; details: read-out: Activity
[3] = tested on: NCI-H1975; experiment: Down regulation of AKT protein expression in human NCI-H1975 cells at 0.5 to 5 uM after 48 hrs by Western blot analysis; format: functional, cell-based; details: dose 0.5-5 µM; how it was run: as §1
[4] = target: Histone deacetylase (Homo sapiens) (UniProt Q13547+O15379+Q9UBN7+Q92769+Q9UQL6+Q8WUI4+Q9BY41+Q96DB2+P56524+Q9UKV0+Q969S8); experiment: Inhibition of HDAC in human NCI-H1975 cells assessed as increase in histone H3 acetylation at 2.5 uM after 1 to 12 hrs by Western blot analysis; format: cell-based; details: time lower 1.0 hrs, time upper […]
[5] = target: T1, Epidermal growth factor receptor; experiment: Inhibition of EGFR in human NCI-H1975 cells assessed as reduction in AKT phosphorylation at S473 residues at 0.5 to 5 uM after 48 hrs by Western blot analysis; format: cell-based; details: dose 0.5-5 µM; how it was run: as §1
[6] = tested on: L02; experiment: cytotoxicity against human HL-7702 cells assessed as reduction of cell viability incubated for 72 hrs by MTT assay; format: ADME, cell-based; details: L02, 72 h
[7] = tested on: NCI-H1975; experiment: Induction of apoptosis in human NCI-H1975 cells assessed as early apoptotic cells at 0.5 uM incubated for 48 hrs by propidium iodide and annexin-V FITC staining based flow cytometry (reference value: 6.67 %); format: functional
[8] = tested on: NCI-H1975; experiment: Induction of apoptosis in human NCI-H1975 cells assessed as increase in cleaved-caspase 8 level at 0.5 to 5 uM after 48 hrs by Western blot analysis; format: functional, cell-based; details: dose 0.5-5 µM; how it was run: as §1
[9] = tested on: NCI-H1975; experiment: Induction of apoptosis in human NCI-H1975 cells assessed as necrotic cells at 2.5 uM incubated for 48 hrs by propidium iodide and annexin-V FITC staining based flow cytometry (Rvb =0.18% ); format: functional
[10] = tested on: NCI-H1975; experiment: Antiinvasive activity against human NCI-H1975 cells measured after 72 hrs by crystal violet dye-based transwell assay; format: functional, cell-based; details: dose 0.5-5 µM
How it was run: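 NCI-H1975 cells, 1 × 10⁴/well, seeded in serum-free medium in the upper chamber of a transwell insert. The lower chamber held 10% FBS medium with compound at the indicated dilutions, for 72 h. Non-invading cells were swabbed off. Cells on the membrane underside were fixed in 10% buffered formalin for 1 h, stained with crystal violet for 1 h, and imaged in three random fields.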

How did the inhibition [1] turn out when `C=CC(=O)Nc1cc2c(Nc3ccc(F)c(Cl)c3)ncnc2cc1OCc1cn(CCCC(=O)NO)nn1` was run?
The inhibition was “Active”.

And the viability at 2.5 µM [2]?
The viability at 2.5 µM was 54%.

What about the Activity [3] of the same compound?
Its Activity is “Active”.

And the inhibition [4]?
The inhibition was “Active”.

What about the inhibition [5] of the same compound?
Its inhibition is “Active”.

And the IC50 [6]?
The IC50 was over 25 µM.

And the Activity [7]?
The Activity was 24.28%.

What about the Activity [8] of the same compound?
Its Activity is “Active”.

And the Activity [9]?
Its Activity is 0.36%.

And the Activity [10]?
The Activity was “Dose-dependent effect”.
